Measurements reported in ChEMBL document CHEMBL2046311, “Design, synthesis, and molecular hybrids of caudatin and cinnamic acids as novel anti-hepatitis B virus agents” (Eur J Med Chem, 2012).

Tests used:
Hepatitis B virus [1] = test: Antiviral activity against Hepatitis B virus infected in human HepG2(2.2.15) cells assessed as inhibition of viral surface antigen secretion by ELISA; assay type: functional, organism-based
Summary of the method: (§1)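 HepG 2.2.15 cells in RPMI-1640 with 10% fetal calf serum at 37 °C, 5% CO2. Compounds dissolved in DMSO, culture DMSO below 2.5 μL/mL. Secreted HBeAg and HBsAg measured by ELISA. IC50 values are means of at least two experiments.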

Hepatitis B virus [2] = test: Antiviral activity against Hepatitis B virus infected in human HepG2(2.2.15) cells assessed as inhibition of viral e antigen secretion by ELISA; assay type: functional, organism-based; summary of the method: as §1
[3] = Cytotoxicity against human HepG2(2.2.15) cells by modified-MTT assay; assay type: cell-based
Summary of the method: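 HepG 2.2.15 cells in RPMI-1640 with 10% fetal calf serum at 37 °C, 5% CO2. Compounds in DMSO, final DMSO below 2.5 μL/mL. Viability read by modified MTT method. CC50 is the mean of at least two experiments.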

[4] = Selectivity index, ratio of CC50 for human HepG2(2.2.15) cells to IC50 for Hepatitis B virus infected in human HepG2(2.2.15) cells assessed as inhibition of viral surface antigen secretion; assay type: functional
Summary of the method: (§2)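 SI calculated as CC50 (MTT, HepG 2.2.15) divided by IC50 for the named read-out (HBV DNA by real-time PCR, or HBeAg or HBsAg secretion by ELISA), in the same cell line.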

[5] = Selectivity index, ratio of CC50 for human HepG2(2.2.15) cells to IC50 for Hepatitis B virus infected in human HepG2(2.2.15) cells assessed as inhibition of viral e antigen secretion; assay type: functional; summary of the method: as §2
Hepatitis B virus [6] = test: Antiviral activity against Hepatitis B virus infected in human HepG2(2.2.15) cells assessed as inhibition of viral DNA replication by PCR analysis; assay type: functional, organism-based
Summary of the method: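 HepG 2.2.15 cells grown in RPMI-1640 with 10% fetal calf serum, […] and penicillin/streptomycin at 37 °C, 5% CO2. Compounds added in DMSO, kept below 2.5 μL/mL. HBV DNA quantified by SYBR Green real-time PCR with HBV-specific primers spanning 541–591 bp. IC50 values are means of at least two experiments.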

[7] = Selectivity index, ratio of CC50 for human HepG2(2.2.15) cells to IC50 for Hepatitis B virus infected in human HepG2(2.2.15) cells assessed as inhibition of viral DNA replication; assay type: functional; summary of the method: as §2

SMILES	IC50 (Hepatitis B virus [1]) [µM]	IC50 (Hepatitis B virus [2]) [µM]	CC50 [3] [µM]	Ratio CC50/IC50 [4]	Ratio CC50/IC50 [5]	IC50 (Hepatitis B virus [6]) [µM]	Ratio CC50/IC50 [7]
CC(=O)[C@]1(O)CC[C@@]2(O)[C@]1(C)[C@H](OC(=O)/C=C(\C)C(C)C)C[C@@H]1[C@@]3(C)CC[C@H](OC(=O)/C=C/c4cccc(C)c4)CC3=CC[C@]12O	25.4	132	> 1390	>54.7	>10.5	7.22	>192.6
CC(=O)[C@]1(O)CC[C@@]2(O)[C@]1(C)[C@H](OC(=O)/C=C(\C)C(C)C)C[C@@H]1[C@@]3(C)CC[C@H](OC(=O)/C=C/c4cccc(F)c4F)CC3=CC[C@]12O	13.2	16.4	118	9	7.2	2.86	>41.2
COc1ccc(/C=C/C(=O)O[C@H]2CC[C@@]3(C)C(=CC[C@]4(O)[C@@H]3C[C@@H](OC(=O)/C=C(\C)C(C)C)[C@@]3(C)[C@]4(O)CC[C@@]3(O)C(C)=O)C2)cc1OC	22.1	85.2	> 1600	>72.7	>18.8	11.8	>135.6
CC(=O)[C@]1(O)CC[C@@]2(O)[C@]1(C)[C@H](OC(=O)/C=C(\C)C(C)C)C[C@@H]1[C@@]3(C)CC[C@H](OC(=O)/C=C/c4ccc(F)cc4)CC3=CC[C@]12O	45.6	39.5	> 1290	>28.3	>32.6	10.4	>123.9
CC(=O)[C@]1(O)CC[C@@]2(O)[C@]1(C)[C@H](OC(=O)/C=C(\C)C(C)C)C[C@@H]1[C@@]3(C)CC[C@H](OC(=O)/C=C/c4cccc(Cl)c4)CC3=CC[C@]12O	18.8	359	> 1320	>70.1	>3.7	12.7	>103.6
CC(=O)[C@]1(O)CC[C@@]2(O)[C@]1(C)[C@H](OC(=O)/C=C(\C)C(C)C)C[C@@H]1[C@@]3(C)CC[C@H](O)CC3=CC[C@]12O [CAUDATIN]	–	> 183	–	1.7	<1.3	–	6
CC(=O)[C@]1(O)CC[C@@]2(O)[C@]1(C)[C@H](OC(=O)/C=C(\C)C(C)C)C[C@@H]1[C@@]3(C)CC[C@H](OC(=O)/C=C/c4ccccc4)CC3=CC[C@]12O	48.3	94.2	> 1420	>29.3	>15	5.91	>239.9
CC(=O)[C@]1(O)CC[C@@]2(O)[C@]1(C)[C@H](OC(=O)/C=C(\C)C(C)C)C[C@@H]1[C@@]3(C)CC[C@H](OC(=O)/C=C/c4ccc(Br)cc4)CC3=CC[C@]12O	36.4	485	> 1290	>35.5	>2.7	16	>80.6
CC(=O)[C@]1(O)CC[C@@]2(O)[C@]1(C)[C@H](OC(=O)/C=C(\C)C(C)C)C[C@@H]1[C@@]3(C)CC[C@H](OC(=O)/C=C/c4ccc(F)c(C(F)(F)F)c4)CC3=CC[C@]12O	71.6	798	> 1330	>18.6	>1.7	8.93	>149.2
CC(=O)[C@]1(O)CC[C@@]2(O)[C@]1(C)[C@H](OC(=O)/C=C(\C)C(C)C)C[C@@H]1[C@@]3(C)CC[C@H](OC(=O)/C=C/c4ccccc4F)CC3=CC[C@]12O	72	21.6	523	7.3	24.2	7.68	68.1
CC(=O)[C@]1(O)CC[C@@]2(O)[C@]1(C)[C@H](OC(=O)/C=C(\C)C(C)C)C[C@@H]1[C@@]3(C)CC[C@H](OC(=O)/C=C/c4ccc(C(F)(F)F)cc4)CC3=CC[C@]12O	60.2	1270	> 1270	>21.1	>1	10.1	>125.9
CCOc1cccc(/C=C/C(=O)O[C@H]2CC[C@@]3(C)C(=CC[C@]4(O)[C@@H]3C[C@@H](OC(=O)/C=C(\C)C(C)C)[C@@]3(C)[C@]4(O)CC[C@@]3(O)C(C)=O)C2)c1	24.9	141	> 2140	>85.9	>15.2	9.3	>230.1
CC(=O)[C@]1(O)CC[C@@]2(O)[C@]1(C)[C@H](OC(=O)/C=C(\C)C(C)C)C[C@@H]1[C@@]3(C)CC[C@H](OC(=O)/C=C/c4ccc5c(c4)OCO5)CC3=CC[C@]12O	9.37	43.7	> 1660	>176.7	>37.9	6.45	>256.7
COc1ccc(/C=C/C(=O)O[C@H]2CC[C@@]3(C)C(=CC[C@]4(O)[C@@H]3C[C@@H](OC(=O)/C=C(\C)C(C)C)[C@@]3(C)[C@]4(O)CC[C@@]3(O)C(C)=O)C2)cc1	108	569	> 1380	>12.9	>2.4	10.9	>127.1
CC(=O)[C@]1(O)CC[C@@]2(O)[C@]1(C)[C@H](OC(=O)/C=C(\C)C(C)C)C[C@@H]1[C@@]3(C)CC[C@H](OC(=O)/C=C/c4cccc(F)c4)CC3=CC[C@]12O	8.4	12.6	> 1060	>126.7	>84.7	4.75	>224
CC(=O)[C@]1(O)CC[C@@]2(O)[C@]1(C)[C@H](OC(=O)/C=C(\C)C(C)C)C[C@@H]1[C@@]3(C)CC[C@H](OC(=O)/C=C/c4ccc(Cl)c(Cl)c4)CC3=CC[C@]12O	112	949	> 1420	>12.7	>1.5	14.1	>101.2
CC(=O)[C@]1(O)CC[C@@]2(O)[C@]1(C)[C@H](OC(=O)/C=C(\C)C(C)C)C[C@@H]1[C@@]3(C)CC[C@H](OC(=O)/C=C/c4ccccc4C(F)(F)F)CC3=CC[C@]12O	46.9	> 1280	1760	37.6	<1.4	5	352.9
COc1cccc(/C=C/C(=O)O[C@H]2CC[C@@]3(C)C(=CC[C@]4(O)[C@@H]3C[C@@H](OC(=O)/C=C(\C)C(C)C)[C@@]3(C)[C@]4(O)CC[C@@]3(O)C(C)=O)C2)c1	10.5	24.9	> 1080	>102	>43.3	4.46	>241.2
CC(=O)[C@]1(O)CC[C@@]2(O)[C@]1(C)[C@H](OC(=O)/C=C(\C)C(C)C)C[C@@H]1[C@@]3(C)CC[C@H](OC(=O)/C=C/c4ccc(Cl)c([N+](=O)[O-])c4)CC3=CC[C@]12O	9.52	79.5	450	47.3	5.7	6.31	71.3
COc1ccc(/C=C/C(=O)O[C@H]2CC[C@@]3(C)C(=CC[C@]4(O)[C@@H]3C[C@@H](OC(=O)/C=C(\C)C(C)C)[C@@]3(C)[C@]4(O)CC[C@@]3(OC(=O)/C=C/c3ccc(OC)c(OC)c3)C(C)=O)C2)cc1OC	528	632	> 1210	>2.3	>1.9	> 307	–
COc1cc(/C=C/C(=O)O[C@H]2CC[C@@]3(C)C(=CC[C@]4(O)[C@@H]3C[C@@H](OC(=O)/C=C(\C)C(C)C)[C@@]3(C)[C@]4(O)CC[C@@]3(O)C(C)=O)C2)cc(OC)c1	29.6	380	> 1020	>34.6	>2.7	11.7	>87.4
CC(=O)[C@]1(O)CC[C@@]2(O)[C@]1(C)[C@H](OC(=O)/C=C(\C)C(C)C)C[C@@H]1[C@@]3(C)CC[C@H](OC(=O)/C=C/c4ccccc4C)CC3=CC[C@]12O	81.1	230	1370	16.9	6	7.2	190.4
C[C@H](Cn1cnc2c(N)ncnc21)OCP(=O)(O)O [TENOFOVIR ANHYDROUS]	–	1160	> 1740	>1.2	>1.5	0.68	>2560.2
